In brackets after ≈: the same amount, converted by molar mass.
Legend:
[1] = Tmax in ICR mouse at 25 mg/kg, po administered as single dose; type: ADME, organism-based; details: in vivo
Method in brief: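 SPF female ICR mice (20-25 g), 3 per group, given a single oral dose of 25 mg/kg as a suspension in 0.5% CMC. Blood drawn from the jugular vein at 0.25, 0.5, 1, 2, 4, 6, 8 and 24 h post-dose. AUC(0-inf), t1/2, Cmax and Tmax derived directly from the concentration-time data.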

[2] = Selectivity index, ratio of CC50 for African green monkey Vero cells to MIC for Mycobacterium tuberculosis H37Rv; type: toxicity; details: read-out: Selectivity Index
Method in brief: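 SI calculated as CC50/MIC against H37Rv. Viability read by MTT, CC50 by Bliss analysis. MIC comes from the 7-day visual broth test.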

[3] = Cytotoxicity against African green monkey Vero cells after 72 hrs by MTT assay; type: cell-based; details: chlorocebus sabaeus
[4] = test system: Mycobacterium tuberculosis; assay: Antimycobacterial activity against Mycobacterium tuberculosis H37Rv incubated for 7 days by rapid direct susceptibility test; type: functional; details: 168 h
Method in brief: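 Two-fold dilutions of compound mixed with MTB suspension holding 4×10^-3 mg cells (H37Rv, or MDR strain resistant to ethambutol, INH and RIF) in 48-well plates. Incubation at 37 °C in a wet box. Cells in each well observed by continuous visual high-magnification system, re-read 7 days later. MIC taken as lowest concentration inhibiting visible growth.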

| Compound | Tmax [1] [h] | selectivity ratio [2] | CC50 at 72 h [3] [µM] | MIC [4] [µg/mL] |
| --- | --- | --- | --- | --- |
| CCOC(=O)c1c(-c2ccc(OC)cc2)oc2ccc(OCc3cn(CCN4C(=O)/C(=N/NC(N)=S)c5cc(OC)ccc54)nn3)cc12 | 1.24 | – | – | – |
| CCOC(=O)c1c(-c2ccc(O)cc2)oc2ccc(O)c(CN3CCCCC3)c12 | 3.46 | – | – | – |
| NNC(=O)c1ccncc1 [ISONIAZID] | – | 4096 | 256 | 0.06 (≈ 0.438 µM) |
| CO[C@H]1/C=C/O[C@@]2(C)Oc3c(C)c(O)c4c(O)c(c(/C=N/N5CCN(C)CC5)c(O)c4c3C2=O)NC(=O)/C(C)=C\C=C\[C@H](C)[C@H](O)[C@@H](C)[C@@H](O)[C@@H](C)[C@H](OC(C)=O)[C@@H]1C [RIFAMPIN] | – | 1024 | 512 | – |

— ChEMBL document CHEMBL4261608, “Design, synthesis and anti-mycobacterial activity evaluation of benzofuran-isatin hybrids” (Eur J Med Chem, 2018)
